Reference: ChEMBL document CHEMBL4304821, “Synthesis and structure-activity relationship of nitrile-based cruzain inhibitors incorporating a trifluoroethylamine-based P2 amide replacement” (Bioorg Med Chem, 2019)
Calls of active or inactive are those of the source. The calls are words filed in the database; no cut-off is given here.

Experiments:
Cruzipain [1] = target: T1, Cruzipain (Trypanosoma cruzi, UniProt P25779); assay: Inhibition of Trypanosoma cruzi cruzain assessed as inhibitor constant using Z-Phe-Arg-7-amido-4-methylcoumarin as substrate preincubated for 2 mins followed by susbtrate addition by fluorescence based analysis
Outline: (§1)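 Recombinant cruzain was the catalytic domain of cruzipain without the C-terminal extension, used at 0.15 nM. The assay ran at 37 °C in 100 mM acetate buffer pH 5.5 with 300 mM NaCl, 5 mM DTT, 5% v/v DMSO and 0.01% Triton X-100. Hydrolysis of Z-Phe-Arg-AMC was followed as rate by fluorescence (ex 355/em 460 nm).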

[2] = target: Cruzipain (Trypanosoma cruzi) (UniProt P25779); assay: Inhibition of Trypanosoma cruzi cruzain assessed as initial velocity using Z-Phe-Arg-7-amido-4-methylcoumarin as substrate preincubated for 2 mins followed by susbtrate addition by fluorescence based analysis; outline: as §1
Trypanosoma cruzi = assay: Antitrypanosomal activity against Trypanosoma cruzi Y strain amastigotes infected in human U2OS cells assessed as parasite growth inhibition after 72 hrs post infection by DRAQ5 staining based analysis; type: functional, organism-based
Outline: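 U2OS cells were seeded at 700/well in high DMEM and held 24 h at 37 °C/5% CO2. They were infected with T. cruzi Y strain trypomastigotes from LLC-MK2 cultures at 4 parasites per host cell. Compounds were added on day 3 as 17 points of 2-fold dilution from 100 µM (1% DMSO final), with 96 h exposure. Cells were PFA-fixed, Draq5-stained and imaged. Infection ratio was normalized to infected DMSO and non-infected controls, and EC50 came from a sigmoidal fit. Two independent experiments were run.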

Cruzipain [3] = target: T1, Cruzipain; assay: Inhibition of Trypanosoma cruzi cruzain using Z-Phe-Arg-7-amido-4-methylcoumarin as substrate preincubated for 2 mins followed by susbtrate addition by fluorescence based analysis; outline: as §1
Procathepsin L = Procathepsin L (Homo sapiens, UniProt P07711); assay: Inhibition of Cathepsin L (unknown origin) using Z-Phe-Arg-7-amido-4-methylcoumarin as substrate preincubated for 2 mins followed by susbtrate addition by fluorescence based analysis
Outline: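 Cathepsin L was used at 0.30 nM, at 37 °C in 100 mM acetate buffer pH 5.5 with 300 mM NaCl, 1 mM DTT, 1 mM EDTA, 5% v/v DMSO and 0.01% Triton X-100. Z-Phe-Arg-AMC hydrolysis rate was monitored by fluorescence (ex 355/em 460 nm).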

[4] = Lipophilicity, log Kw of compound by HPLC analysis; type: physicochemical
[5] = Cytotoxicity in human U2OS cells assessed as reduction in cell viability after […] by DRAQ5 staining based analysis
Outline: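 Infected U2OS cells (Y strain, 4 parasites/cell) were exposed to 17 2-fold concentrations starting at 100 µM in 1% DMSO. Exposure was 96 h. Wells were PFA-fixed, Draq5-stained and imaged at 20X to count host cells. CC50 is the concentration that lowers the cell ratio to 0.5 versus the mean cell number in DMSO negative-control wells. Duplicate independent experiments.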

Procathepsin L, sequence (P07711 whole entry): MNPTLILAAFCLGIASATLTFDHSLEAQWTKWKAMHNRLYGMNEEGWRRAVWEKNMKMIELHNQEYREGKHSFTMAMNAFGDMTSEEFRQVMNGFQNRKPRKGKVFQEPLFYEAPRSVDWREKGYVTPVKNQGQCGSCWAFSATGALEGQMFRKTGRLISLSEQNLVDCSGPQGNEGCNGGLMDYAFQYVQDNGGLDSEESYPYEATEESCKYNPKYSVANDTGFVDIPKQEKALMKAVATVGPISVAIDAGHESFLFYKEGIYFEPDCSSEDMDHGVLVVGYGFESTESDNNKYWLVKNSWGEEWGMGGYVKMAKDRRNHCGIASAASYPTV
T1 sequence (P25779 whole entry, the tested form may be a part): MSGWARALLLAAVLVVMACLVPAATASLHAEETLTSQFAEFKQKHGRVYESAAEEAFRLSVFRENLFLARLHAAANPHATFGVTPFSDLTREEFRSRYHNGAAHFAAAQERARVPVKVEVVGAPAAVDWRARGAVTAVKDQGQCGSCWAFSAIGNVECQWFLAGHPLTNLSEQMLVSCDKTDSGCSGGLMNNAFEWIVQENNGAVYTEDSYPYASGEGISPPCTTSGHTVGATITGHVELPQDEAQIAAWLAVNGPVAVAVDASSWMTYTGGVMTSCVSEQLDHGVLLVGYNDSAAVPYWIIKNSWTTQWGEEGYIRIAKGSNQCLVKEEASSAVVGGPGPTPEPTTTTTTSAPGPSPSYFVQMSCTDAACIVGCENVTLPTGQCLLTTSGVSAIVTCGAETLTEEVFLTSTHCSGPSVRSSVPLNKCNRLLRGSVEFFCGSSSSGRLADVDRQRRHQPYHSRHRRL
Cruzipain (Trypanosoma cruzi), sequence (P25779 123-467 limits assumed): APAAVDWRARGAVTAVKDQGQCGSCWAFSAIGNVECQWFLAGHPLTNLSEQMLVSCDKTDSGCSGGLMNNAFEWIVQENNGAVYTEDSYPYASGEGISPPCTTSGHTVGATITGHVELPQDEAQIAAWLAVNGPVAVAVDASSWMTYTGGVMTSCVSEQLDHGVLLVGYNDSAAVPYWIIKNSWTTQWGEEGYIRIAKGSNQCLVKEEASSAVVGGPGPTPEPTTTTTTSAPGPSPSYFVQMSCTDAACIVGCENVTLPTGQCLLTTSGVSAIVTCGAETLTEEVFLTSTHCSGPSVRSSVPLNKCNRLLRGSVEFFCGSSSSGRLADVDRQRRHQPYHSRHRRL

Ki (Cruzipain [1]) [µM]	V0 [2] [RFU/s]	Ki (Cruzipain [3]) [µM]	Ki (Procathepsin L) [µM]	logKw [4]	EC50 (Trypanosoma cruzi) [µM]	SMILES	Activity (Trypanosoma cruzi)	CC50 [5] [µM]
–	3.22	0.000631	1.58	3.2	–	CC(C)C[C@H](N[C@@H](c1ccc(-c2ccccc2)cc1)C(F)(F)F)C(=O)N[C@H](C#N)Cc1ccccc1	inactive	–
–	–	0.0631	0.631	2.8	–	CC(C)C[C@H](N[C@H](c1ccc(-c2ccccc2)cc1)C(F)(F)F)C(=O)NC1(C#N)CC1	inactive	–
–	–	0.251	–	3.1	–	CC(C)C[C@H](N[C@H](c1ccc(-c2ccccc2)cc1)C(F)(F)F)C(=O)N[C@H](C#N)Cc1ccccc1	inactive	–
–	–	0.0398	–	–	–	CC(C)C[C@H](N[C@@H](c1ccccc1)C(F)(F)F)C(=O)NC1(C#N)CC1	inactive	–
4.06	3.87	–	–	–	–	CC(C)C[C@H](N[C@@H](c1ccc(-c2ccc(F)cc2)cc1)C(F)(F)F)C(=O)NC1(C#N)CC1	–	–
0.168	4.15	–	–	–	–	O=C(O)[C@H](Cc1c[nH]c2ccccc12)N[C@H](c1cccc(Cl)c1)C(F)(F)F	–	–
–	–	0.0794	1	2.8	–	CC(C)C[C@H](N[C@H](c1ccc(-c2ccc(F)cc2)cc1)C(F)(F)F)C(=O)NC1(C#N)CC1	inactive	–
–	2.71	0.398	0.251	2.2	–	CC(C)C[C@H](N[C@H](c1ccccc1)C(F)(F)F)C(=O)N[C@H](C#N)Cc1ccccc1	inactive	–
–	5.81	3.16	–	1.7	–	N#CC1(NC(=O)[C@H](Cc2ccccc2)N[C@H](c2cccc(Cl)c2)C(F)(F)F)CC1	inactive	–
–	–	> 10	> 10	–	–	COc1ccc(C[C@H](N[C@H](c2ccccc2)C(F)(F)F)C(=O)N[C@@H](C#N)Cc2ccccc2)cc1	inactive	–
–	–	0.0501	0.0631	–	–	CC(C)C[C@H](NC(=O)c1ccccc1)C(=O)N[C@H](C#N)Cc1ccccc1	inactive	–
–	–	0.0501	0.02	–	–	CC(C)C[C@H](NC(=O)c1ccccc1)C(=O)NC1(C#N)CC1	inactive	–
–	–	> 10	1	–	11.5	N#CC1(NC(=O)[C@H](Cc2c[nH]c3ccccc23)N[C@H](c2ccccc2)C(F)(F)F)CC1	–	33

Second part, the molecule before the results:

SMILES	Ki (Cruzipain [1]) [µM]	V0 [2] [RFU/s]	Ki (Cruzipain [3]) [µM]	Ki (Procathepsin L) [µM]	logKw [4]	EC50 (Trypanosoma cruzi) [µM]	Activity (Trypanosoma cruzi)	CC50 [5] [µM]
COc1ccc(C[C@H](N[C@H](c2ccccc2)C(F)(F)F)C(=O)O)cc1	0.36	5.2	–	–	–	–	–	–
CC(C)C[C@H](N[C@H](c1ccccc1)C(F)(F)F)C(=O)NC1(C#N)CC1	0.143	3.75	0.2	–	1.1	–	inactive	–
N#CC1(NC(=O)[C@H](Cc2ccccc2)NC(=O)c2ccccc2)CC1	–	–	0.316	–	–	–	–	–
N#CC1(NC(=O)[C@H](Cc2ccccc2)N[C@H](c2ccccc2)C(F)(F)F)CC1	–	3.53	–	–	1.4	–	inactive	–
N#C[C@H](Cc1ccccc1)NC(=O)[C@H](Cc1ccccc1)N[C@H](c1ccc(-c2ccccc2)cc1)C(F)(F)F	–	–	> 10	–	–	–	inactive	–
CC(C)C[C@H](N[C@@H](c1ccc(-c2cncnc2)cc1)C(F)(F)F)C(=O)N[C@H](C#N)Cc1ccccc1	–	2.91	0.00158	0.0251	–	–	inactive	–
COc1ccc(C[C@H](N[C@@H](c2ccccc2)C(F)(F)F)C(=O)O)cc1	0.0388	3.85	–	–	–	–	–	–
N#CC1(NC(=O)[C@H](Cc2ccccc2)N[C@@H](c2ccc(Br)cc2)C(F)(F)F)CC1	–	3.6	2	0.251	1.7	–	inactive	–
N#CC1(NC(=O)[C@H](Cc2ccccc2)N[C@@H](c2cccc(Cl)c2)C(F)(F)F)CC1	0.00401	3.65	–	–	–	–	–	–
O=C(O)[C@H](Cc1c[nH]c2ccccc12)N[C@@H](c1cccc(Cl)c1)C(F)(F)F	0.142	2.66	–	–	–	–	–	–
CC(C)C[C@H](N[C@@H](c1ccc(-c2ccccc2)cc1)C(F)(F)F)C(=O)NC1(C#N)CC1	–	3.85	0.00794	0.794	2.6	–	inactive	–
COc1ccc(C[C@H](N[C@@H](c2ccccc2)C(F)(F)F)C(=O)N[C@@H](C#N)Cc2ccccc2)cc1	–	–	0.398	0.631	2.7	–	inactive	–
N#CC1(NC(=O)[C@H](Cc2ccccc2)N[C@@H](c2ccccc2)C(F)(F)F)CC1	–	2.18	1	0.158	1	–	inactive	–
COc1ccc(C[C@H](N[C@H](c2ccccc2)C(F)(F)F)C(=O)NC2(C#N)CC2)cc1	–	3.17	7.94	–	1.5	–	–	–
CC(C)(F)C[C@H](N[C@@H](c1ccc(-c2ccc(S(C)(=O)=O)cc2)cc1)C(F)(F)F)C(=O)NC1(C#N)CC1 [ODANACATIB]	–	–	–	1.26	2	–	inactive	–
COc1ccc(C[C@H](N[C@H](c2ccccc2)C(F)(F)F)C(=O)N[C@H](C#N)Cc2ccccc2)cc1	–	–	3.98	1.58	2.7	–	inactive	–
CC(C)C[C@H](N[C@@H](c1ccccc1)C(F)(F)F)C(=O)N[C@H](C#N)Cc1ccccc1	–	–	0.00158	0.00501	2.3	–	inactive	–
N#CC1(NC(=O)[C@@H](Cc2c[nH]c3ccccc23)N[C@@H](c2ccccc2)C(F)(F)F)CC1	–	–	> 10	1.26	–	25.6	–	–
COc1ccc(C[C@H](N[C@@H](c2ccccc2)C(F)(F)F)C(=O)NC2(C#N)CC2)cc1	–	3.56	3.98	–	1.4	–	inactive	–
N#C[C@@H](Cc1ccccc1)NC(=O)[C@H](Cc1ccccc1)N[C@@H](c1ccccc1)C(F)(F)F	–	–	2.51	0.631	2.6	–	inactive	–
